Assay results from ChEMBL document CHEMBL1150768, “Conformationally constrained analogues of N-(piperidinyl)-5-(4-chlorophenyl)-1-(2,4- dichlorophenyl)-4-methyl-1H-pyrazole-3-carboxamide (SR141716): design, synthesis, computational analysis, and biological evaluations” (J Med Chem, 2008).

How the values were obtained:
Cannabinoid receptor 1 [1] = target: T1, Cannabinoid receptor 1 (Homo sapiens, UniProt P21554); test: Binding affinity to CB1 receptor
Procedure, shortened: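 Membranes from HEK-293 cells expressing human CB1. […] incubated with tritiated agonist radioligand (7.2 nM) or [3H]SR141716 (20 nM) in 50 mM Tris-HCl, 1 mM EDTA, 3 mM MgCl2, 5 mg/mL BSA, pH 7.4, for 1 h at 30 °C. Nonspecific binding taken with 10 µM unlabeled ligand. Filtration, then scintillation counting. Duplicates, 3-6 independent experiments.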

Cannabinoid receptor 2 [2] = target: T2, Cannabinoid receptor 2 (Homo sapiens, UniProt P34972); test: Binding affinity to CB2 receptor
T2 sequence (P34972 whole entry): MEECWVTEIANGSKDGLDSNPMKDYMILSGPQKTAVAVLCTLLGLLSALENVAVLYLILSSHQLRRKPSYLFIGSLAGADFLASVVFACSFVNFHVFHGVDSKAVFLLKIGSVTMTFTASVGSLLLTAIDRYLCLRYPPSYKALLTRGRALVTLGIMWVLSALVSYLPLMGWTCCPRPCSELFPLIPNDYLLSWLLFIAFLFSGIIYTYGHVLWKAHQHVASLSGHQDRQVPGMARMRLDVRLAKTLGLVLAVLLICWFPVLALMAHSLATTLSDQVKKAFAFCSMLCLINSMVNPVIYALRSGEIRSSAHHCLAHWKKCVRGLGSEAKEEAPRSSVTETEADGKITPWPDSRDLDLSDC
Procedure, shortened: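 Human CB2 expressed in CHO-K1 cell membranes, […]. Displacement of tritiated agonist radioligand (ca. 130 Ci/mmol, 7.2 nM) in Tris-HCl/EDTA/MgCl2/BSA buffer at pH 7.4, 1 h at 30 °C. Nonspecific binding with 10 µM unlabeled agonist. Glass-fiber filtration, then liquid scintillation counting. Duplicates, 3-6 independent experiments.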

Cannabinoid receptor 1 [3] = target: T1, Cannabinoid receptor 1; test: biochemical; format: cell-based, HEK293
Cannabinoid receptor 1 [4] = target: T1, Cannabinoid receptor 1; test: biochemical; format: cell-based, CHO-K1
Cannabinoid receptor 2 [5] = target: T2, Cannabinoid receptor 2; test: Displacement of [3H]CP-55940 from human CB2 receptor expressed in CHO-K1 cells; format: cell-based
Procedure, shortened: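 Human CB2 expressed in CHO-K1 cell membranes, […]. Nonspecific binding with 10 µM unlabeled agonist. Glass-fiber filtration, then liquid scintillation counting. Duplicates, 3-6 independent experiments.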

Homo sapiens = organism: Homo sapiens; test: Selectivity for human CB2 receptor over human CB1 receptor

T1 sequence (P21554 whole entry): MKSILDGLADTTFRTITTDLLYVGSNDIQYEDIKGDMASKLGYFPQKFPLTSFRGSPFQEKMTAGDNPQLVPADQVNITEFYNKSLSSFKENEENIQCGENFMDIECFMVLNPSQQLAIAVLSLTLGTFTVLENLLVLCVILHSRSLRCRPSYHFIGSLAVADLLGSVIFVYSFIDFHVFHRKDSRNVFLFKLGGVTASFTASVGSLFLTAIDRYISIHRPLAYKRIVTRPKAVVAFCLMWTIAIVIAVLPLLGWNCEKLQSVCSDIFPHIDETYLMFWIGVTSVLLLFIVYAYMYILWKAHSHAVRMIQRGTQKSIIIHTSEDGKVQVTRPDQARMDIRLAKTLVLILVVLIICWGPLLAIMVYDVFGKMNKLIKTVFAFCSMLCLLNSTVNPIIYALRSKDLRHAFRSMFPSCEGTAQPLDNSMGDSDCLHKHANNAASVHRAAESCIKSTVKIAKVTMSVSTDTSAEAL

| SMILES | Ki (Cannabinoid receptor 1 [1]) [nM] | Ki (Cannabinoid receptor 2 [2]) [nM] | Ki (Cannabinoid receptor 1 [3]) [nM] | Ki (Cannabinoid receptor 1 [4]) [nM] | Ki (Cannabinoid receptor 2 [5]) [nM] | Ratio (Homo sapiens) |
| --- | --- | --- | --- | --- | --- | --- |
| O=C(NN1CCCCC1)c1nn(-c2ccc(Cl)cc2Cl)c2c1CCc1cc(Cl)ccc1-2 | 15 | 230 | – | – | – | – |
| Cc1cc(Cl)cc(C)c1-c1c(C)c(C(=O)NN2CCCCC2)nn1-c1ccc(Cl)cc1Cl | – | – | 194 | 116 | 758 | – |
| O=C(NN1CCCCC1)c1nn(-c2ccc(Cl)cc2Cl)c2c1CCCCc1cc(Cl)ccc1-2 | – | – | 40.9 | 14.7 | 492 | – |
| Cc1c(C(=O)NN2CCCCC2)nn2c3ccc(Cl)cc3c3cc(Cl)ccc3c12 | – | – | – | – | – | 80 |
| Cc1cc(Cl)ccc1-c1c(C)c(C(=O)NN2CCCCC2)nn1-c1ccc(Cl)cc1Cl | – | – | 16.1 | 5.83 | 1120 | – |
| Cc1c(C(=O)NN2CCCCC2)nn(-c2ccc(Cl)cc2Cl)c1-c1ccc(Cl)cc1Cl | – | – | 34.2 | 17.9 | 1040 | – |
| Cc1c(C(=O)NN2CCCCC2)nn(-c2c(Cl)cc(Cl)cc2Cl)c1-c1ccc(Cl)cc1Cl | – | – | 261 | 148 | 1110 | – |
| O=C(NN1CCCCC1)c1nn(-c2ccc(Cl)cc2Cl)c2c1CCCc1cc(Cl)ccc1-2 | 0.00035 | 20 | 18.4 | 5.55 | – | – |
| Cc1cc(Cl)ccc1-c1c(C)c(C(=O)NN2CCCCC2)nn1-c1c(Cl)cc(Cl)cc1Cl | – | – | 251 | 152 | 1780 | – |
